Structures are written as SMILES.

A short description of this data set: Toxicity liver stage against HepG2, at 10uM. It counts as cell-based. Details: test concentration 10 uM, cell line HepG2-A16-CD81EGFP. Particulars: human, HepG2-A16-CD81EGFP cells; read-out: INHIBITION
The method, boiled down: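 Uninfected HepG2-A16-CD81EGFP cells, 3 × 10^3 per well, 1536-well, plated on prespotted compound at 10 μM final, parasite-free screening media added to match infected plates; puromycin 10 μM positive, DMSO 0.5% negative; run in parallel with 48 h PbLuc assay at 37 °C, 5% CO2; viability by CellTiter-Glo luminescence, normalized to controls.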
For `Cc1cc(CN2CCCC2c2c(C)nn(C)c2Cl)on1` (centres undefined), the cytotoxicity at 10 µM is -4.77%.

`CSCC(=O)N[C@H]1CN(Cc2c(C)noc2C)C[C@@H]1C(C)C`: the cytotoxicity at 10 µM turned out to be 5.4%.

Regarding `Cc1cnn(C2CCCN(C(=O)c3c(C)oc4nc[nH]c(=O)c34)C2)c1` (centres undefined), the cytotoxicity at 10 µM was -6.62%.

For `c1cnc(-c2nc(CNCCn3cccn3)cs2)nc1`, the cytotoxicity at 10 µM is -10.3%.

On to `CN(Cc1ccc2c(c1)OCO2)Cc1nc(-c2ccco2)no1`, for which the cytotoxicity at 10 µM was -1.64%.

With `OCCC1CN(c2ncnc3[nH]cnc23)CCN1Cc1cccs1` (centres undefined), the cytotoxicity at 10 µM is 12.8%.

Turning to `CCCc1nnc([C@H]2CCN(Cc3ncc[nH]3)C2)o1`, the cytotoxicity at 10 µM is -1.63%.

Turning to `Cc1noc(CNC(=O)NCC2(C)CCCc3ccccc32)n1` (centres undefined), the cytotoxicity at 10 µM was -1.17%.

With `O=S(=O)(Nc1cnn(C2CCOCC2)c1)c1ccc2c(c1)CCO2`, the cytotoxicity at 10 µM worked out at 5.42%.

For the compound `COc1ccc2c(c1)CCCC2CC(=O)NCC(C)(C)C(=O)O` (centres undefined), the cytotoxicity at 10 µM is -1.2%.

For `CCCn1nc(C(=O)N(C)Cc2nnc3n2CCC3)ccc1=O`, the cytotoxicity at 10 µM turned out to be 1.77%.

In the case of `CNC(=O)CN1CCOCC2(CCCN(Cc3cccnc3)C2)C1` (centres undefined), the cytotoxicity at 10 µM was -6.02%.

As to `CN1CCCN(C(=O)NCc2cccnc2-n2cccn2)CC1`, the cytotoxicity at 10 µM is -17.9%.

On to `Cc1ccc2c(CC(=O)N(C)CCN(C)C)c(C)[nH]c2c1C`, for which the cytotoxicity at 10 µM worked out at 8.42%.

As to `O=c1ccc(-c2cccs2)nn1CN1CCN(c2ccccn2)CC1`, the cytotoxicity at 10 µM is -0.383%.

In the case of `Cn1cc(N2CCCC(Nc3ccc4c(c3)CCCO4)C2=O)cn1` (centres undefined), the cytotoxicity at 10 µM is -6.79%.

Turning to `Cc1cc(CS(=O)(=O)NCC2CCCCC2)on1`, the cytotoxicity at 10 µM was -18.7%.

`CCOc1cc(CNCc2ncc[nH]2)c(Cl)cc1OC(C)C`: the cytotoxicity at 10 µM was determined as 5.45%.

Turning to `CCOC(=O)Cn1ccc(O)c(Cc2ccc(Cl)cc2Cl)c1=O`, the cytotoxicity at 10 µM is 4.19%.

As for `O=C(NC1(c2nccs2)CCCC1)c1cc(C2CC2)[nH]n1`, the cytotoxicity at 10 µM came out at 2%.

As to `O=C(NCCCNC(=O)c1cccc(O)c1)Nc1ccc(Cl)cc1`, the cytotoxicity at 10 µM is -3.79%.

With `CCc1cc(CN(C)C(=O)CN2CC3(CCNCC3)OC2=O)on1`, the cytotoxicity at 10 µM stood at 0.394%.

Take `CC(C)NC(=O)Cn1cc(OCc2ccc(F)cc2)c(=O)cc1CO`: the cytotoxicity at 10 µM was found to be 4.74%.

Regarding `O=C(O)[C@H]1C[C@H](C(=O)NC2CC2)CN(Cc2ccc(-c3cc[nH]n3)s2)C1`, the cytotoxicity at 10 µM is 2.89%.

Take `O=C1CCN(C(=O)c2ncoc2-c2ccco2)c2ncccc2N1`: the cytotoxicity at 10 µM was -3.58%.

Turning to `O=C(Nc1ccc2c(c1)OCO2)Nc1cnn(C2CCOCC2)c1`, the cytotoxicity at 10 µM was -8.54%.

Consider `O=C1CNc2ncnc(N3CCN(Cc4ccccc4F)CC3)c2N1`, for which the cytotoxicity at 10 µM turned out to be 9.87%.

As for `COCCC1COC2(CCN(C(=O)c3ccsc3)CC2)C1` (centres undefined), the cytotoxicity at 10 µM was -71.2%.

Take `Cc1ccc(-n2cnnn2)cc1NCC(=O)Nc1ccccc1Cl`: the cytotoxicity at 10 µM is 7.95%.

On to `Cc1nn(C)c(N2CCCN(C)CC2)c1CNC(=O)C(C)(C)C`, for which the cytotoxicity at 10 µM is -12%.

On to `O=S(=O)(c1cccnc1)N1C[C@@H]2COC[C@]2(CN2CCOCC2)C1`, for which the cytotoxicity at 10 µM was 5.86%.

Consider `O[C@@]1(CNCCCOc2cccnc2)CCCN2CCCC[C@@H]21`, for which the cytotoxicity at 10 µM was 3.42%.

In the case of `O=C(CCN1C(=O)CCC1=O)Nc1ccc(Oc2ccc(Cl)cc2)nc1`, the cytotoxicity at 10 µM is -23.5%.

Consider `COc1ccccc1CN(C)C(=O)CN1CC(n2nc(C)cc2C)C1`, for which the cytotoxicity at 10 µM was determined as 21.3%.

As for `CN1Cc2c(C(=O)Nc3cccnc3)ncn2-c2ccccc2S1(=O)=O`, the cytotoxicity at 10 µM was -4%.

Turning to `Cc1nc(CN2CCC3(CC2)C(=O)N(C)CCN3C)cs1`, the cytotoxicity at 10 µM worked out at 4.37%.

On to `CS(=O)(=O)NC[C@H]1OC[C@@H]2CCN(Cc3ccc(F)cc3)C[C@@H]21`, for which the cytotoxicity at 10 µM was -2.26%.

In the case of `CC(C)CC(C#N)NC(=O)COC1CCCCC1` (centres undefined), the cytotoxicity at 10 µM is 5.42%.

Regarding `Cc1nc(CCNC(=O)CC2CCN(C(C)C)CC2)sc1Cl`, the cytotoxicity at 10 µM is -194%.

The record behind these values is ChEMBL document CHEMBL4513216, “Probing the Open Global Health Chemical Diversity Library for Multistage-Active Starting Points for Next-Generation Antimalarials” (ACS Infect Dis, 2020).
